In ChEMBL document CHEMBL1821668, “Isolation and characterization of aphidicolin and chlamydosporol derivatives from Tolypocladium inflatum” (J Nat Prod, 2011):

Columns and labels:
PANC-1 = test: Cytotoxicity against human PANC1 cells after 72 hrs by MTS assay; format: functional, cell-based; conditions: PANC-1, 72 h
Method in brief: (§1)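 Triplicate wells seeded at (2–5) × 10^3 cells each, depending on growth rate, and left overnight to attach. Medium was then replaced with medium containing test compound at serial dilutions from 100 mM DMSO stocks, or 0.1% DMSO. Incubation was 72 h at 37 °C in humidified 5% CO2. MTS was added in the dark, with a 90 min read-out incubation at 37 °C.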

[1] = Cytotoxicity against human EC109 cells after 72 hrs by MTS assay; format: functional, cell-based; conditions: ECa-109, 72 h; method in brief: as §1
A549 = test: Cytotoxicity against human A549 cells after 72 hrs by MTS assay; format: functional, cell-based; conditions: A549, 72 h; method in brief: as §1
HaCaT = test: Cytotoxicity against human HaCaT cells after 72 hrs by MTS assay; format: functional, cell-based; method in brief: as §1
[2] = Cytotoxicity against human CNE1-LMP1 cells after 72 hrs by MTS assay; format: functional, cell-based; conditions: CNE1-LMP1, 72 h; method in brief: as §1
[3] = Cytotoxicity against human Hep3B2 cells after 72 hrs by MTS assay; format: functional, cell-based, Hep 3B2; conditions: Hep3B; method in brief: as §1
[4] = Cytotoxicity against human MGC cells after 72 hrs by MTS assay; format: functional, cell-based; method in brief: as §1
MCF7 = test: Cytotoxicity against human MCF7 cells after 72 hrs by MTS assay; format: functional, cell-based; conditions: MCF7, 72 h; method in brief: as §1
A-375 = test: Cytotoxicity against human A375 cells after 72 hrs by MTS assay; format: functional, cell-based; conditions: A-375, 72 h; method in brief: as §1

Row | SMILES | IC50 (PANC-1) [µM] | IC50 [1] [µM] | IC50 (A549) [µM] | IC50 (HaCaT) [µM] | IC50 [2] [µM] | IC50 [3] [µM] | IC50 [4] [µM] | IC50 (MCF7) [µM] | IC50 (A-375) [µM]
1 | C[C@@]12CO[C@H](c3ccc(O)cc3)O[C@@H]1CC[C@@]1(C)[C@H]2CC[C@H]2C[C@@H]3C[C@@]21CC[C@]3(O)CO [INFLATIN A] | 19.9 | 47.1 | 75.3 | 49.1 | 39.1 | 14.8 | 54.5 | 33.5 | 47.3
2 | CC(=O)OC[C@@]1(O)CC[C@]23C[C@H]1C[C@@H]2CC[C@H]1[C@]2(C)CO[C@H](c4ccc(O)cc4)O[C@@H]2CC[C@@]13C [INFLATIN B] | 53.2 | 70.8 | 25 | 55.1 | 15 | 7.3 | > 100 | 75.2 | 25.5
3 | COc1cc(=O)oc2c1[C@H](O)O[C@@H](C)[C@H]2C [INFLATIN C] | > 100 | > 100 | > 100 | > 100 | > 100 | > 100 | > 100 | > 100 | > 100
4 | COc1cc(=O)oc2c1[C@H](O[C@@H]1O[C@@H](C)[C@@H](C)c3oc(=O)cc(OC)c31)O[C@@H](C)[C@H]2C [INFLATIN D] | > 100 | > 100 | > 100 | > 100 | > 100 | > 100 | > 100 | > 100 | > 100
5 | COc1cc(=O)oc2c1[C@H](O[C@@H]1O[C@@H](C)[C@@H](C)c3oc(=O)cc(OC)c31)O[C@@H](C)[C@@H]2C [INFLATIN E] | > 100 | > 100 | > 100 | > 100 | > 100 | > 100 | > 100 | > 100 | > 100
6 | COc1cc(=O)oc2c1[C@H](O[C@@H]1O[C@@H](C)[C@H](C)c3oc(=O)cc(OC)c31)O[C@@H](C)[C@@H]2C [INFLATIN F] | > 100 | > 100 | > 100 | > 100 | > 100 | 57.5 | > 100 | > 100 | > 100
7 | CC(=O)O[C@H]1C(=O)[C@@]2(C)[C@H]([C@H](OC(=O)c3ccccc3)[C@]3(O)C[C@H](OC(=O)[C@H](O)[C@@H](NC(=O)c4ccccc4)c4ccccc4)C(C)=C1C3(C)C)[C@]1(OC(C)=O)CO[C@@H]1C[C@@H]2O [PACLITAXEL] | 0.0011 | 0.14 | 0.03 | 0.024 | 0.0042 | 1.6e-05 | 0.0064 | 0.014 | 0.0089
